Bioassay records from PubChem.
Compounds with a hit are over-represented: about 1.9% of the library has one in this group of screens.
ARFGAP1 inh: inhibitors of rat ARFGAP1 | Arfgap1-stimulated ARF1 GTP hydrolysis, GDP FP detection | inhibition, % at 16.5 µM | 360,000 tested, 0.26% active | Q62848;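 active means inhibition above a per-plate limit, mean inhibition of low control wells plus 3 SD, cut at about 25% in these data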;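 further: 0% = DMSO wells with enzyme and 100% = wells lacking Arfgap1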
Target sequence (Q62848 1-136 limits assumed): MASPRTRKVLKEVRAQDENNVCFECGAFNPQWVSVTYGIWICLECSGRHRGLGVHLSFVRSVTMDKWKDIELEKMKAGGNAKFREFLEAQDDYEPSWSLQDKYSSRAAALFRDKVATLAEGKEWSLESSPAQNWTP
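Assay system: Rat Arfgap1 GAP domain (His6, aa 1-136), purified enzyme | Buffer or medium: HEPES 25 mM pH 7.5, NaCl 150 mM, MgCl2, DTT | Schedule: GTP hydrolysis reaction 2 h at 25 °C | Signal: FP of antibody-bound GDP Alexa 633 tracer, ex 620/em 688 nm | Measure: Percent inhibition of Arfgap1-stimulated GTP hydrolysis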
ASAP1 GAP inh: ASAP1 ArfGAP inhibition. 360,000 tested, 0.19% active. inhibition, % at 16.5 µM. ASAP1-stimulated ARF1 GTP hydrolysis, GDP FP detection. AID 624377. Q9ULH1; in the data active means inhibition above about 25%;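 further: 0% = vehicle with enzyme and substrate and 100% = no enzyme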
FGF22 binding-1: binders of recombinant human FGF22 by thermal shift; AID 651658; Q9HCT0; SYPRO orange fluorescence; percent of sucrose octasulfate shift, DMSO zero; activity (Tm shift, normalised), % at 9.99 µM; 340,000 tested, 1.5% active;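 active means mean Tm shift, scaled 0 neutral to 100 positive control, at about 1.3% or above, every replicate too, limit read from the data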
Target sequence (Q9HCT0 whole entry, looked up): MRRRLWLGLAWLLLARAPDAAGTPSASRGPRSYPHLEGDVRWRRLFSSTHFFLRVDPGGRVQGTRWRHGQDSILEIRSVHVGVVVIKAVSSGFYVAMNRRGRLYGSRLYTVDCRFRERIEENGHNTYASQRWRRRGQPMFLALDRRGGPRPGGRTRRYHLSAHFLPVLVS
Rtt109 HAT inh: C. albicans Rtt109 histone acetyltransferase inhibition; inhibition, % at 34.9 µM; purified Rtt109/Vps75, ThioGlo CoA-SH fluorescence, 4 h; Q5AAJ8; 330,000 tested, 0.16% active;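 active means inhibition of at least 50% in every replicate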
Target sequence (Q5AAJ8 whole entry, looked up): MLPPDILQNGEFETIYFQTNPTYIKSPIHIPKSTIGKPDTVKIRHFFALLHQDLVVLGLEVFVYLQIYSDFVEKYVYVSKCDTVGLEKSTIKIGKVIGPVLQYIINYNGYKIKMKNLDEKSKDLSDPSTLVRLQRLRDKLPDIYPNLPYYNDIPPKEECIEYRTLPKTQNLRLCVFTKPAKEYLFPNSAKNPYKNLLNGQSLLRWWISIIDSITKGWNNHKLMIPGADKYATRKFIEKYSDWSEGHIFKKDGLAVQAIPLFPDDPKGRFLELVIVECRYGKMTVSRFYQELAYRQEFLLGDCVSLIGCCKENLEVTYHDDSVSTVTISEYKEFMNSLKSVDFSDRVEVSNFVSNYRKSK
Efflux pump mplx: inhibitors of Candida antifungal efflux pumps expressed in yeast. 330,000 tested, 0.44% active. S. cerevisiae Candida pump triplex, Nile Red efflux. inhibition, % at 10 µM. AID 485275;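 active means plate passing quality check with inhibition over a set limit, or well fluorescence over plate mean plus 4 SD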;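 further: Nile Red retained in pooled yeast measured as flow cytometry median fluorescence; 0% = buffer negative control and 100% = Enniatin B positive control; higher means more Nile Red kept so more efflux inhibition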
FGF22 binding-2: binders of human FGF22 by thermal shift; recombinant FGF22 thermal shift, SYPRO orange fluorescence; 1,000 tested, 2% active; shares compounds with FGF22 binding-1; thermal shift activity, °C (ΔTm) at 38 µM;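 active means fitted rise in melting shift crosses a set limit at or below the top valid dose tested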
TSA no protein: shows thermal shift signal without protein, FGF22 counter-screen. shares compounds with FGF22 binding-1. compound-only SYPRO orange thermal shift counter-screen, no protein. AC50, µM (doses to about 38 µM). 1,000 tested, 2% active. AID 743019;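 active means rising signal whose fitted curve reaches the 0.54 level within the top valid dose, showing a melting point, actives reach about 13 µM in these data; inactive means the rest, including activity in the opposite direction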; further: value is where the raw curve crosses a fixed level and not half-maximal
Numbers without * were called inactive; i = inactive; ? = inconclusive; nt = no result shown; ! = not confirmed by another sample; [ ] = dose if it differs, or a comment.

SMILES	ARFGAP1 inh	ASAP1 GAP inh	FGF22 binding-1	Rtt109 HAT inh	Efflux pump mplx	FGF22 binding-2	TSA no protein
CCCC(=O)NC(=S)Nc1cccc(C(C)=O)c1	4	-2	nt	-3	0	nt	nt
N#Cc1cnc(SCC(=O)Nc2ccccc2C(F)(F)F)nc1N	1	7	0	-3	0	nt	nt
CCN(CC)C(=O)c1ccc(/C=C/c2c[nH]c3ccccc23)[n+](C)c1	8	-2	nt	3	1	nt	nt
O=C(Nc1nc(=O)n(C(=O)C2CC2)s1)c1ccccc1	-2	-4	2.2*	-11	0	-0.028	i
COc1cccc(NC(=O)CN(C)C(=O)c2ccc(NC3CC3)c([N+](=O)[O-])c2)c1	4	-15	2.6*	-2	0	0.12	i
Fc1ccc(Nc2nc3ccccc3s2)cc1	-3	2	42	-14	0	nt	nt
CC(C)Cc1nnc(NC(=O)c2cccc(S(=O)(=O)N3CCOCC3)c2)s1	-7	-11	0	0	0	nt	nt
O=C(C[C@H]1CC[C@@H]2[C@H](COC[C@H](O)CN2Cc2nccs2)O1)NCc1ccccc1F	nt	nt	0	nt	nt	nt	nt
C[C@H](CO)N1C[C@H](C)[C@@H](CN(C)S(=O)(=O)c2ccccc2)Oc2ccc(NS(=O)(=O)c3cn(C)cn3)cc2C1=O	5	-25	2.3*!	-1	0	0.026	i
O=C(Nc1ccc(C(=O)O)cc1)Nc1ccc([N+](=O)[O-])cc1	-4	-5	1.9*	-2	0	0.089	i
Nc1nccc(-c2ccc(-n3cccc3)cc2)n1	10	10	2.3*	0	0	0.004	i
COc1ccc(C2=NOC(Cn3nc(C(=O)NCC4CC4)cc3-c3ccccc3)C2)cc1 (stereo unspecified)	3	12	0	1	0	nt	nt
C[C@H](CO)N1C[C@H](C)[C@@H](CN(C)C(=O)Nc2cccc3ccccc23)Oc2c(NC(=O)C3CC3)cccc2C1=O	nt	nt	2.2*	nt	nt	0.11	i
CC(C)c1ccc(NC2CCCN(C(=O)CC3CCCC3)C2)cc1 (stereo unspecified)	-9	5	0	2	0	nt	nt
CCCCCCC(=O)N(O)C1CC(=O)N(c2ccc(F)cc2)C1=O (stereo unspecified)	2	5	0	-3	0	nt	nt
COc1ccccc1NC(=O)Nc1cccc(NC(C)=O)c1	2	6	3.1*	-5	0	0.016	i
COc1ccc2c3c(n(C)c2c1)[C@@H](CO)N(C(=O)Cc1ccccn1)CC31CN(C)C1	nt	nt	0	nt	nt	nt	nt
COc1ccccc1NC(=O)c1ccc(NC(=O)c2ccc(=O)[nH]c2)cc1	-4	-7	1.9*	2	0	0.36	i
COc1ccc2c(/C=N/NS(=O)(=O)c3ccc(C)cc3)c[nH]c2c1	9	3	2.7*	22	0	-0.21	i
Nc1nc(Cl)cc(NCCc2ccc(O)cc2)n1	18	2	0	?	0	nt	nt
CCOC(=O)CN1C(=O)S/C(=C\c2ccc(-c3cccc(C(=O)O)c3C)o2)C1=O	1	18	0	nt	0	nt	nt
CCCSc1nc2ccccc2n1CC(=O)O	-8	-1	0	1	0	nt	nt
CCCN(CCC)CC(C)(C)NS(=O)(=O)c1ccc(Cl)cc1	15	9	1.4*	8	0	-0.022	i
COc1cc(CNC(C)(C)CO)cc(Br)c1OCc1ccc(Cl)cc1Cl	2	10	0	29	-19	nt	nt
C[C@@H]1CN([C@H](C)CO)C(=O)c2cccc(NC(=O)c3ccc(-c4nccs4)cc3)c2O[C@H]1CN(C)C	nt	nt	0	nt	nt	nt	nt
SMILES	ARFGAP1 inh	ASAP1 GAP inh	FGF22 binding-1	Rtt109 HAT inh	Efflux pump mplx	FGF22 binding-2	TSA no protein
CCc1nnc(NS(=O)(=O)c2ccc(NC(=S)NC(=O)/C=C/c3ccc([N+](=O)[O-])cc3)cc2)s1	1	4	2.5*	-9	0	-0.005	i
COc1ccc(NC(=O)N(C)C[C@@H]2Oc3ccc(NS(=O)(=O)c4cccs4)cc3CC(=O)N([C@H](C)CO)C[C@H]2C)cc1	nt	nt	28*	nt	nt	-0.011	i
COc1ccc(CNC(=O)CSc2n[nH]c(N)n2)cc1	2	-4	0	0	0	nt	nt
CN1C(=O)c2cc(NC(=O)c3ccccc3Cl)ccc2OC[C@@H]2O[C@@H](CC(=O)NCC(F)(F)F)CC[C@H]21	nt	nt	36*	nt	nt	0.1	i
Cc1ccc(Cl)cc1N1CCN(C(=O)Cc2c(C(=O)O)[nH]c3ccc(Cl)cc23)CC1	-10	-13	7.4*	9	0	0.23	i
Cn1c(=O)c2cc(NC(=O)Nc3cccnc3)ccc2n1Cc1ccc(Cl)cc1	-8	-7	0	nt	nt	nt	nt
CC1(C(=O)NS(=O)(=O)Cc2cccc(Cl)c2)CCN1C(=O)C1(c2ccc(Cl)cc2)CCC1 (stereo unspecified)	-5	-16	1.5*	nt	nt	nt	i
C[C@@H]1CCCCO[C@@H](CN(C)Cc2ccc(C(=O)Nc3ccccc3N)cc2)[C@@H](C)CN([C@H](C)CO)C(=O)c2cc(NC(=O)Nc3cccc4ccccc34)ccc2O1	nt	nt	-1	nt	nt	nt	nt
O=C(CN1CCCC1)Nc1ccc(OC(F)(F)F)cc1	9	1	26*	-1	0	0.11	i
NS(=O)(=O)c1cccc(NC(=O)c2ccc(NS(=O)(=O)c3cccc([N+](=O)[O-])c3)cc2)c1	-1	-5	3.1*	-1	0	0.27	i
COc1ccc(C2=NN(c3ccccc3)C(c3cn(CCC(=O)O)nc3-c3ccccc3)C2)cc1 (stereo unspecified)	-3	-10	2.3*	-5	0	0.065	i
Cc1ccc(C(=O)NC(=S)N2CC(C)OC(C)C2)cc1[N+](=O)[O-] (stereo unspecified)	nt	nt	0	2	0	nt	nt
O=C(NCC1CCOCC1)c1ccc2nc(Cc3cccc(Cl)c3)oc2c1	9	-2	1.4*	-5	-1	0.33	i
CCOC(=O)c1c(N)sc(C(=O)Nc2ccccc2)c1C	18	8	2.9*	0	0	-0.18	i
Cc1ccc(C(=O)N/N=C/C=C/c2ccccc2)cc1	-1	-5	0	-4	0	nt	nt
CCN(CC)c1ccc(/C=C(\C#N)c2ccccn2)cc1	nt	nt	nt	4	0	nt	nt
O=C(O)c1ccccc1NS(=O)(=O)c1ccc2ccccc2c1	0	17	1.6*	-9	0	-0.049	i
C[C@H]1CN([C@@H](C)CO)S(=O)(=O)c2ccc(C#Cc3ccncc3)cc2O[C@H]1CN(C)C(=O)Nc1ccc2c(c1)OCO2	nt	nt	1.4*	nt	nt	-0.24	i
CNC(=S)N(CCc1c(C)[nH]c2ccc(F)cc12)Cc1ccco1	5	-11	0	-7	0	nt	nt
